AI-2 QS mod – modulators of Vibrio harveyi AI-2 quorum sensing system. Vibrio harveyi JMH597 AI-2 luminescence/OD600 ratio, 9 h; stronger effect = lower value; strain lacks LuxN and CqsS sensors; 0 = neutral-control median. activity change, % at 7.5 µM. 300,000 tested, 0.4% active. AID 2094; in the data active = activity change below about -75%, passing the limit was not always enough; inconclusive = no clear call, values can overlap the other calls;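 note: luminescence divided by OD600 gain over 9 h not by final OD600 alone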
PolyA inhibitor – yeast polyadenylation inhibition; AID 1875; S. cerevisiae SKY197-pL101 polyadenylation reporter, beta-gal luminescence; efflux-impaired pdr1/pdr3 knockout yeast; score 100 = 6 SD above DMSO; activity score, % at 12 µM; 300,000 tested, 0.02% active;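 active = lowest replicate activity score at least 50, where 100 means six control SD above control mean; inconclusive = lowest score under 50 but half or more replicates reach 50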;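 note: yeast exposed to compound for 9 h at 30 °C; higher score means more reporter readthrough which indicates perturbed polyadenylation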
STK33 kinase inh – inhibitors of human STK33 kinase; 320,000 tested, 0.073% active; AID 2661; inhibition, % at 10 µM; purified STK33, MBP phosphorylation, ADP-Glo luminescence;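 active = inhibition at or above 25%, using the most active replicate where run in duplicate; inactive = inhibition below 25%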
Yeast superoxide – yeast age-related superoxide inhibition as caloric restriction mimetic | superoxide response (% of plate mean), % at 10 µM | S. cerevisiae aged cells, superoxide DHE fluorescence; stronger effect = lower value | 330,000 tested, 0.18% active | AID 2690;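 active = superoxide response under a set limit, about three screen SD below normal, cut at about 65% in these data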;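 note: yeast aged for seven days with compound at 30 °C before DHE staining; 100% = average MFI of all compound-treated wells on the plate with controls excluded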
GSK3B inh – inhibitors of human GSK3beta kinase. P49841. 300,000 tested, 0.038% active. activity score (negative = inhibition), % at 10 µM. GST-GSK3beta kinase, ADP-Glo luminescence, 60 min; stronger effect = lower value;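 active = more than half of replicate wells score below -50%, meaning over 50% inhibition versus plate controls; inconclusive = some replicates but at most half score below -50%; inactive = no replicate scores below -50%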;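 note: 0% = median DMSO wells and -100% = median GW8510 positive control wells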
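test system = GST-tagged human GSK3beta kinase, cell-free | reagent = 25 µM ATP with peptide substrate | dosing = one dose of 10 µM per compound | schedule = 60 min reaction, RT | detection = luminescent ADP-Glo measurement of ADP formed | control set = DMSO neutral wells and GW8510 at 20 µM as positive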
GSK3 alpha inh – human GSK-3 alpha kinase inhibition; P49840; ADP-Glo luminescence, 60 min; inhibition, % at 10 µM; 320,000 tested, 0.1% active; AID 2650;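 active = more than half of replicates show inhibition above 20%; inconclusive = some but at most half of replicates above 20% inhibition; inactive = no replicate shows inhibition above 20%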;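 note: GST-tagged GSK-3 alpha with peptide substrate and 25 µM ATP; 0% = DMSO neutral wells and 100% = GW8510 positive control wells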
Target sequence (P49840 whole entry, looked up): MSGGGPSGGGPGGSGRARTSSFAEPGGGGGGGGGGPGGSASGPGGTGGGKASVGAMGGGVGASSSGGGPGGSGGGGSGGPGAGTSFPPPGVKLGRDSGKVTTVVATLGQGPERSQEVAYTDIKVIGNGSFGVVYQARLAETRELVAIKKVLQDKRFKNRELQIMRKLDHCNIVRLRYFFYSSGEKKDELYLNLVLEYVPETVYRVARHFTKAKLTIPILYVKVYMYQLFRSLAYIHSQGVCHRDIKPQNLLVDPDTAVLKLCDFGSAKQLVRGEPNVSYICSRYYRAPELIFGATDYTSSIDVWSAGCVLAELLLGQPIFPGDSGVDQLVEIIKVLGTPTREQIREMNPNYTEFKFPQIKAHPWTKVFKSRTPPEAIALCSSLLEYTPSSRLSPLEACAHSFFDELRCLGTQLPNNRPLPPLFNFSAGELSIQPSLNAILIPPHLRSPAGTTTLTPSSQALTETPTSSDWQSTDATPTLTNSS
Numbers without * were called inactive. The list is not random: actives were taken first. Their share in the collection is about 0.72%.

Screening O=C(N/N=C/c1ccc(O)c(O)c1)N/N=C/c1ccc(O)c(O)c1 returned AI-2 QS mod -4.4, PolyA inhibitor -7.0, STK33 kinase inh 23.9, Yeast superoxide 100.4, GSK3B inh -39.8 and GSK3 alpha inh 53.9*.
COc1cccc(CN2CCN(Cc3nc(C(C)C)cs3)CC2CCO)c1 (stereo not given) was read as AI-2 QS mod 10.6, PolyA inhibitor 14.3, STK33 kinase inh 0.6, Yeast superoxide 95.6, GSK3B inh -1.2 and GSK3 alpha inh -1.6.
`COC(=O)c1cc(Cl)c(NC(=O)c2cc3ccccc3o2)cc1OC` gave AI-2 QS mod -9.3, PolyA inhibitor 3.5, STK33 kinase inh -0.8, Yeast superoxide 91.4, GSK3B inh 3.4 and GSK3 alpha inh -0.7.
Screening O=C(COc1ccccc1)Nc1nnc(-c2ccc(Cl)cc2)o1 returned AI-2 QS mod -89.6*, PolyA inhibitor -8.5, STK33 kinase inh -0.3, Yeast superoxide 89.3, GSK3B inh -0.6 and GSK3 alpha inh -2.7.
`CCCCc1ccc(NC(=O)CC(C)=O)cc1` gave AI-2 QS mod 16.1, PolyA inhibitor 9.6, STK33 kinase inh -2.4, Yeast superoxide 108.2, GSK3B inh 1.7 and GSK3 alpha inh 5.5.
Screening O=C(NCc1ccc2c(c1)OCO2)c1cccnc1 returned AI-2 QS mod 2.6, PolyA inhibitor 24.9, STK33 kinase inh 0.6, Yeast superoxide 107.8, GSK3B inh 0.9 and GSK3 alpha inh 0.4.
For Cc1ccnc2nc(C(=O)OC(C)C(=O)NCc3ccccc3)nn12 (stereo not given) the results were STK33 kinase inh -1.1, Yeast superoxide 103.8 and GSK3 alpha inh -0.8.
Screening CCOc1nc(Nc2ccc(OC)cc2OC)nc(OCC)n1 returned AI-2 QS mod 14.0, PolyA inhibitor 19.3, STK33 kinase inh 0.5, Yeast superoxide 92.0, GSK3B inh 0.6 and GSK3 alpha inh 1.1.
O=C(N/N=C/c1ccc(F)cc1)c1c(O)c2ccccc2[nH]c1=O was read as AI-2 QS mod 8.2, PolyA inhibitor 59.5*, STK33 kinase inh -1.9, Yeast superoxide 107.6, GSK3B inh -0.7 and GSK3 alpha inh -0.3.
Screening COc1ccc(Cl)c(OC)c1C(=O)NC(=O)Nc1c(F)cc(F)cc1F returned AI-2 QS mod 34.7, PolyA inhibitor -9.4, STK33 kinase inh -1.1, Yeast superoxide 98.2, GSK3B inh 0.7 and GSK3 alpha inh -1.5.
O=c1c(O)c(-c2cc(O)c(O)c(O)c2)oc2cc(O)cc(O)c12 was read as STK33 kinase inh 37.3*, Yeast superoxide 114.9 and GSK3 alpha inh 61.6*.
C/C(CCC(C)C)=N\Nc1cc(C)c2ccccc2n1 was read as PolyA inhibitor 0.0, STK33 kinase inh 0.3, Yeast superoxide 107.9 and GSK3 alpha inh -1.7.
`O=[N+]([O-])c1c(Nc2cccc(O)c2)cc(Cl)c2nonc12` gave AI-2 QS mod -219.3*, PolyA inhibitor -12.7, STK33 kinase inh 5.2, Yeast superoxide 119.5, GSK3B inh -10.8 and GSK3 alpha inh 19.6.
Screening O=C(Nc1ccc(Nc2ccccc2)cc1)c1ccc(F)cc1 returned AI-2 QS mod -88.0*, PolyA inhibitor -0.3, STK33 kinase inh -0.3, Yeast superoxide 79.9, GSK3B inh 2.5 and GSK3 alpha inh 0.2.
Cc1cc2ncc(S(C)(=O)=O)c(N)n2n1 was read as AI-2 QS mod -0.8, PolyA inhibitor 2.1, STK33 kinase inh -0.1, Yeast superoxide 112.8, GSK3B inh -1.5 and GSK3 alpha inh -2.2.
Screening CC(=O)Nc1cccc(-c2cnc(N)c(C(=O)c3cccnc3)n2)c1 returned STK33 kinase inh 12.8, Yeast superoxide 119.3 and GSK3 alpha inh 88.5*.
`N#Cc1c2n(c3c(=S)nc[nH]c13)CCCCC2` gave AI-2 QS mod 29.7, PolyA inhibitor 0.9, STK33 kinase inh 3.2, Yeast superoxide 91.2, GSK3B inh -92.2* and GSK3 alpha inh 102.1*.
`CC1=C(C(=O)OCc2ccc3c(c2)OCO3)C(c2ccc(F)cc2)NC(=O)N1` (stereo not given) gave AI-2 QS mod -2.3, PolyA inhibitor 2.1, STK33 kinase inh 6.6, Yeast superoxide 95.4, GSK3B inh -22.1 and GSK3 alpha inh 50.9*.
Screening S=c1[nH]c2cc(Cl)ccc2s1 returned AI-2 QS mod -78.3*, PolyA inhibitor 10.0, STK33 kinase inh -0.4, Yeast superoxide 88.0, GSK3B inh 1.4 and GSK3 alpha inh -8.5.
Screening CN(C)c1nc2sc3c(c2c(=O)n1C)CC(C)(C)OC3 returned AI-2 QS mod 2.0, PolyA inhibitor -10.9, STK33 kinase inh 37.5*, Yeast superoxide 100.1, GSK3B inh 6.2 and GSK3 alpha inh 1.6.
Cc1ccc(S(=O)(=O)c2cnc3cc(C)nn3c2N)cc1 was read as AI-2 QS mod -89.9*, PolyA inhibitor -2.6, STK33 kinase inh 0.5, Yeast superoxide 110.2, GSK3B inh -2.0 and GSK3 alpha inh 3.4.
Screening CCCOc1ccc(CCC(=O)N/N=C/c2ccc([N+](=O)[O-])o2)cc1 returned AI-2 QS mod -224.5*, PolyA inhibitor -13.3, STK33 kinase inh 0.5, Yeast superoxide 113.6, GSK3B inh 2.2 and GSK3 alpha inh -1.3.
For C/C=C/c1ccc(O)c(OC)c1 the results were STK33 kinase inh -0.1, Yeast superoxide 109.6 and GSK3 alpha inh -2.0.
For Cc1cc(C(=O)CN2C(=O)C(=O)N(C3CCCC3)C2=O)c(C)n1CCc1ccc(F)cc1 the results were Yeast superoxide 99.4.
`COc1cc(/C=C2\SC(=Nc3ccccc3)NC2=O)cc(Cl)c1O` gave AI-2 QS mod 60.7, PolyA inhibitor 10.8, STK33 kinase inh 6.8, Yeast superoxide 139.1, GSK3B inh -4.2 and GSK3 alpha inh 7.1.
Cc1cc(C)n(CCC(=O)N=Nc2c(O)[nH]c3ccc(Br)cc23)n1 was read as AI-2 QS mod 15.6, PolyA inhibitor 7.4, STK33 kinase inh -0.4, Yeast superoxide 89.8, GSK3B inh -15.8 and GSK3 alpha inh 73.4*.
COc1cc(/C=C2\SC(=Nc3ccc(Cl)c(C(=O)O)c3)NC2=O)c(Br)c(Br)c1O was read as AI-2 QS mod 1.1, PolyA inhibitor 5.9, STK33 kinase inh 35.1*, Yeast superoxide 110.5, GSK3B inh -15.0 and GSK3 alpha inh 22.1.
Screening NNC(=O)c1cccn(Cc2cccc(C(F)(F)F)c2)c1=O returned AI-2 QS mod 13.1, PolyA inhibitor 28.6, STK33 kinase inh -0.5, Yeast superoxide 89.6, GSK3B inh -1.2 and GSK3 alpha inh -2.4.
Screening COc1ccc(CNc2ncnc3cc(Cl)ccc23)cc1OC returned AI-2 QS mod 16.9, PolyA inhibitor -6.5 and GSK3B inh 1.2.
